In ChEMBL document CHEMBL3616437, “Thiazole compounds with activity against Cryptococcus gattii and Cryptococcus neoformans in vitro” (Eur J Med Chem, 2015):
In brackets after ≈: the same amount, converted by molar mass.

What was measured:
[1] = system: Cryptococcus neoformans; test: Antifungal activity against Cryptococcus neoformans 5396 after 48 to 72 hrs by broth microdilution method; format: functional
Procedure, shortened: (§1)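 CLSI M27-A3 broth microdilution. Isolates subcultured twice on SDA, 48 h at 35°C. Saline suspension adjusted to 70% transmittance at 530 nm, then diluted to 1-5 x10^3 cells/mL in RPMI with L-glutamine, 0.165 M MOPS, pH 7.0. Compounds in DMSO, tested at […]. 35°C for 48-72 h. MIC read visually as the lowest concentration giving an optically clear well.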

[2] = system: Cryptococcus gattii species complex; test: Antifungal activity against Cryptococcus gattii L28/02 after 48 to 72 hrs by broth microdilution method; format: functional, Cryptococcus bacillisporus
Procedure, shortened: (§2)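 CLSI M27-A3 broth microdilution in RPMI with L-glutamine, buffered to pH 7.0 with 0.165 M MOPS. Colonies grown twice on SDA, 48 h at 35°C. Inoculum set to 70% transmittance at 530 nm, then diluted to 1-5 x10^3 cells/mL. Test agents dissolved in DMSO, serially diluted, tested at 0.1 to 62.5 µM. Plates held at 35°C for 48-72 h. MIC is the lowest concentration giving an optically clear well, read visually against drug-free growth controls.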

[3] = system: Cryptococcus neoformans; test: Antifungal activity against Cryptococcus neoformans 27JF after 48 to 72 hrs by broth microdilution method; format: functional; procedure, shortened: as §1
[4] = system: Cryptococcus gattii species complex; test: Antifungal activity against Cryptococcus gattii L24/01 after 48 to 72 hrs by broth microdilution method; format: functional, Cryptococcus bacillisporus; procedure, shortened: as §2
[5] = system: Cryptococcus neoformans; test: Antifungal activity against Cryptococcus neoformans WP after 48 to 72 hrs by broth microdilution method; format: functional; procedure, shortened: as §1
[6] = Cytotoxicity against C57BL/6 mouse peritoneal macrophages assessed as cell viability measured after 48 hrs by MTT assay; format: cell-based; conditions: C57BL/6, Peritoneal macrophage cell
Procedure, shortened: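 Thioglycollate-elicited peritoneal macrophages from male C57BL/6 mice, 6–8 weeks old, in RPMI with 10% FBS. Seeded 1 x 10^5 cells/well, pre-incubated 24 h at 37°C. Exposed 48 h at 37°C, 5% CO2, to eight nonserial dilutions from 100 to 0.0128 µM, with 0.5% DMSO control. MTT read-out, % inhibition versus DMSO control. IC50 reported as median with 95% CI. Triplicate, two independent experiments.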

[7] = system: Cryptococcus gattii species complex; test: Antifungal activity against Cryptococcus gattii 1913ER after 48 to 72 hrs by broth microdilution method; format: functional, Cryptococcus bacillisporus; procedure, shortened: as §2
[8] = system: Cryptococcus neoformans; test: Antifungal activity against Cryptococcus neoformans 96806 after 48 to 72 hrs by broth microdilution method; format: functional; procedure, shortened: as §1
[9] = system: Vero; test: Cytotoxicity against African green monkey Vero cells assessed as cell viability measured after 48 hrs by MTT assay; format: cell-based; conditions: Chlorocebus sabaeus
Procedure, shortened: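 VERO cells in D-MEM with 5% FBS, used up to 20 passages. Seeded 1 x 10^4 cells/well, pre-incubated 24 h at 37°C. Exposed 48 h at 37°C, 5% CO2, to eight nonserial dilutions from 100 to 0.0128 µM, with 0.5% DMSO control. MTT reduction read-out, corrected for background and blank. IC50 reported as median with 95% CI. Triplicate, two independent experiments.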

[10] = Selectivity index, ratio of IC50 for African green monkey Vero cells to MIC for Cryptococcus neoformans ATCC 24067; format: toxicity, cell-based
[11] = system: Cryptococcus gattii species complex; test: Ratio of compound MIC for Cryptococcus gattii 23/10993 in presence of amphotericin B to compound MIC for Cryptococcus gattii 23/10993 in absence of amphotericin B by checkerboard microtiter test; format: functional, Cryptococcus bacillisporus
Procedure, shortened: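 Checkerboard microdilution: eight two-fold dilutions of test compound (0.11 to 15.6 µM) crossed with amphotericin B (0.025 to 3.9 µM, in DMSO) or fluconazole (0.48 to 62.5 µM, in water). Inoculum per CLSI M27-A3 in RPMI-MOPS pH 7.0, 1-5 x10^3 cells/mL. Growth 48 to 72 h. Effective MIC is the combination concentration giving complete inhibition. FICs derived from MICs in combination versus alone.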

[12] = system: Cryptococcus gattii species complex; test: Antifungal activity against Cryptococcus gattii L27/01 after 48 to 72 hrs by broth microdilution method; format: functional, Cryptococcus bacillisporus; procedure, shortened: as §2
[13] = system: Cryptococcus neoformans; test: Antifungal activity against Cryptococcus neoformans F10 after 48 to 72 hrs by broth microdilution method; format: functional; procedure, shortened: as §1
[14] = system: Cryptococcus neoformans; test: Antifungal activity against Cryptococcus neoformans ATCC 28957 after 48 to 72 hrs by broth microdilution method; format: functional; procedure, shortened: as §1
[15] = system: Cryptococcus neoformans; test: Antifungal activity against Cryptococcus neoformans ATCC 62066 after 48 to 72 hrs by broth microdilution method; format: functional
[16] = system: Cryptococcus neoformans; test: Antifungal activity against Cryptococcus neoformans LMM820 after 48 to 72 hrs by broth microdilution method; format: functional; procedure, shortened: as §1
[17] = system: Cryptococcus neoformans; test: Antifungal activity against Cryptococcus neoformans CN31 after 48 to 72 hrs by broth microdilution method; format: functional; procedure, shortened: as §1
[18] = system: Cryptococcus gattii species complex; test: Antifungal activity against Cryptococcus gattii 135L/03 after 48 to 72 hrs by broth microdilution method; format: functional, Cryptococcus bacillisporus; procedure, shortened: as §2
[19] = system: Cryptococcus gattii species complex; test: Antifungal activity against Cryptococcus gattii 23/10993 after 48 to 72 hrs by broth microdilution method; format: functional, Cryptococcus bacillisporus; procedure, shortened: as §2
[20] = system: Cryptococcus neoformans; test: Antifungal activity against Cryptococcus neoformans VM-MCMMPI after 48 to 72 hrs by broth microdilution method; format: functional; procedure, shortened: as §1
[21] = system: Cryptococcus neoformans; test: Antifungal activity against Cryptococcus neoformans 28JF after 48 to 72 hrs by broth microdilution method; format: functional; procedure, shortened: as §1
[22] = Selectivity index, ratio of IC50 for C57BL/6 mouse peritoneal macrophages to MIC for Cryptococcus neoformans ATCC 24067
Procedure, shortened: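 SI = IC50/MIC. Thioglycollate-elicited peritoneal macrophages from C57BL/6 mice are seeded at 1 x 10^5/well. They are exposed for 48 h at 37°C to eight concentrations from 100 to 0.0128 µM. Viability read by MTT versus 0.5% DMSO control, triplicate in two experiments.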

[23] = system: Cryptococcus gattii species complex; test: Antifungal activity against Cryptococcus gattii 547/OTTI-97-PI-10 after 48 to 72 hrs by broth microdilution method; format: functional, Cryptococcus bacillisporus; procedure, shortened: as §2
[24] = system: Cryptococcus neoformans; test: Antifungal activity against Cryptococcus neoformans ATCC 24067 after 48 to 72 hrs by broth microdilution method; format: functional; procedure, shortened: as §1
[25] = system: Cryptococcus gattii species complex; test: Antifungal activity against Cryptococcus gattii 196L/03 after 48 to 72 hrs by broth microdilution method; format: functional, Cryptococcus bacillisporus; procedure, shortened: as §2
[26] = system: Cryptococcus gattii species complex; test: Antifungal activity against Cryptococcus gattii ICB181 after 48 to 72 hrs by broth microdilution method; format: functional, Cryptococcus bacillisporus; procedure, shortened: as §2
[27] = system: Cryptococcus gattii species complex; test: Antifungal activity against Cryptococcus gattii LMM818 after 48 to 72 hrs by broth microdilution method; format: functional, Cryptococcus bacillisporus; procedure, shortened: as §2
[28] = system: Cryptococcus bacillisporus; test: Antifungal activity against Cryptococcus gattii ATCC 32608 after 48 to 72 hrs by broth microdilution method; format: functional; procedure, shortened: as §2

- MIC [1]: 1.2 µM (≈ 0.309 µg/mL)
- MIC [2]: 2.7 µM (≈ 0.695 µg/mL)
- MIC [3]: 3.2 µM (≈ 0.824 µg/mL)
- MIC [4]: 1.7 µM (≈ 0.438 µg/mL)
- MIC [5]: 3.2 µM (≈ 0.824 µg/mL)
- MIC [7]: 1 µM (≈ 0.257 µg/mL)
- MIC [8]: 1.9 µM (≈ 0.489 µg/mL)
- MIC [12]: 1.5 µM (≈ 0.386 µg/mL)
- MIC [13]: 2.2 µM (≈ 0.566 µg/mL)
- MIC [14]: 2.2 µM (≈ 0.566 µg/mL)
- MIC [15]: 1.2 µM (≈ 0.309 µg/mL)
- MIC [16]: 2.2 µM (≈ 0.566 µg/mL)
- MIC [17]: 1.9 µM (≈ 0.489 µg/mL)
- MIC [18]: 3.1 µM (≈ 0.798 µg/mL)
- MIC [19]: 2.9 µM (≈ 0.746 µg/mL)
- MIC [20]: 1.6 µM (≈ 0.412 µg/mL)
- MIC [21]: 2.6 µM (≈ 0.669 µg/mL)
- MIC [23]: 1.9 µM (≈ 0.489 µg/mL)
- MIC [24]: 1.9 µM (≈ 0.489 µg/mL)
- MIC [25]: 2.2 µM (≈ 0.566 µg/mL)
- MIC [26]: 1 µM (≈ 0.257 µg/mL)
- MIC [27]: 3.4 µM (≈ 0.875 µg/mL)
- MIC [28]: 2.2 µM (≈ 0.566 µg/mL)
SMILES: c1ccc(-c2csc(NN=C3CCCC3)n2)cc1
- MFC [1]: 0.9 µM (≈ 0.232 µg/mL)
- MFC [2]: 3.9 µM (≈ 1 µg/mL)
- MFC [3]: 7.8 µM (≈ 2.01 µg/mL)
- MFC [4]: 7.8 µM (≈ 2.01 µg/mL)
- MFC [5]: 3.9 µM (≈ 1 µg/mL)
- IC50 [6]: > 100 µM
- MFC [7]: 7.8 µM (≈ 2.01 µg/mL)
- MFC [8]: 7.8 µM (≈ 2.01 µg/mL)
- IC50 [9]: > 100 µM
- selectivity ratio [10]: 29
- fractional inhibitory concentration index (FICI) [11]: 2.18
- MFC [12]: 1.9 µM (≈ 0.489 µg/mL)
- MFC [13]: 7.8 µM (≈ 2.01 µg/mL)
- MFC [14]: 7.8 µM (≈ 2.01 µg/mL)
- MFC [15]: 3.9 µM (≈ 1 µg/mL)
- MFC [16]: 3.9 µM (≈ 1 µg/mL)
- MFC [17]: 1.9 µM (≈ 0.489 µg/mL)
- MFC [18]: 3.9 µM (≈ 1 µg/mL)
- MFC [19]: 3.9 µM (≈ 1 µg/mL)
- MFC [20]: 7.8 µM (≈ 2.01 µg/mL)
- MFC [21]: 1.9 µM (≈ 0.489 µg/mL)
- Ratio [22]: 29
- MFC [23]: 7.8 µM (≈ 2.01 µg/mL)
- MFC [25]: 7.8 µM (≈ 2.01 µg/mL)
- MFC [26]: 1.9 µM (≈ 0.489 µg/mL)
- MFC [27]: 3.9 µM (≈ 1 µg/mL)
- MFC [28]: 3.9 µM (≈ 1 µg/mL)
